Compound activity as filed in PubChem.
This is a sample that favours compounds with a hit; in the whole collection about 12% have one here.
Lmaj promast: reduces viability of Leishmania major promastigotes. inhibition, % at 10 µM. resazurin fluorescence viability. actives 9% (n = 200,000);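 also: promastigotes grown with compound for 44 hours at 28 °C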
CHOP inhibitor: CHOP inhibition in unfolded protein response; CHO-K1 CHOP-promoter luciferase, tunicamycin-induced, 15-18 h; inhibition, % at 10 µM; actives 3.8% (n = 220,000); AID 2732;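 active = compounds that reduced the stress-induced luciferase reporter signal by more than about 70% of percent inhibition, limit read from the data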;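 also: 0% = tunicamycin plus vehicle and 100% = wells without tunicamycin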
Arbovirus anti: antivirals against arbovirus infection. arbovirus infection cell-based antiviral screen. inhibition, % at 10 µM. actives 0.37% (n = 200,000). AID 1251; in the data active = inhibition above about 30%
PKD1 inh: PKD1 (human) kinase inhibition; AID 797; actives 0.056% (n = 200,000); PKD1 kinase fluorescence polarization assay; inhibition, % (no concentration beside the values)
Target sequence (Q15139 whole entry, looked up): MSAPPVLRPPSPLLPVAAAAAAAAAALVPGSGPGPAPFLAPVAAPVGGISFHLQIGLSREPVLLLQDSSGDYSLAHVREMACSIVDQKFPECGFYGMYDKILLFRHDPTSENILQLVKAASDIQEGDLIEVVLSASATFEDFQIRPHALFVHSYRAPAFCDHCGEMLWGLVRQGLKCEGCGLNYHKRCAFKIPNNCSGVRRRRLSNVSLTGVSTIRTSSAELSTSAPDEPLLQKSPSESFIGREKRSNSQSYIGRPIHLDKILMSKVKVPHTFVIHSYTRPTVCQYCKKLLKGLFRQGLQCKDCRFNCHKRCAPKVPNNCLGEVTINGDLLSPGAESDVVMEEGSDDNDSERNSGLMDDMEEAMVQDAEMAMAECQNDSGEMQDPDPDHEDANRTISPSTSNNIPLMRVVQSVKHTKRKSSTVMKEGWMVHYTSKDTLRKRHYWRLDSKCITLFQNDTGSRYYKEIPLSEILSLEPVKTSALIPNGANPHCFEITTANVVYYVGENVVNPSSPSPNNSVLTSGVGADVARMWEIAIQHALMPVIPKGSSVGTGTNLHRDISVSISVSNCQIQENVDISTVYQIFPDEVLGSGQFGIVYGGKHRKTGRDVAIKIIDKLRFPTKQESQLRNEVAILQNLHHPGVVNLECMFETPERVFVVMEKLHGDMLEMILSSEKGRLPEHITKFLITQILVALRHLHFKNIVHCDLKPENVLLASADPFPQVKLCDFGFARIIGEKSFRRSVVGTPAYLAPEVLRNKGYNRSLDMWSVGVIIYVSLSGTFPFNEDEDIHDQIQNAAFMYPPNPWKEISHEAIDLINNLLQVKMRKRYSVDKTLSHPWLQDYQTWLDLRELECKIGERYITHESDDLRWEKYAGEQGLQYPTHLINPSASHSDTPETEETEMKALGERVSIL
Wee1 stabilizer: inhibitors of human Wee1 degradation; P30291; HeLa Luc-Wee1K328M stability, luciferase luminescence; 100% = proteasome inhibitor MG132 effect; reporter increase, % at 5 µM; actives 1.2% (n = 220,000);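 active = activation above the mean of all tested compounds plus 3 SD, set per screening run, cut at about 8.8% in these data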;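 also: cells exposed to compound for 20 h before luminescence read; 0% = DMSO alone and 100% = MG132 at 30 µM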
Rad51 HR inh: blocks human Rad51 in homologous recombination | actives 0.085% (n = 200,000) | AID 1385 | inhibition, % at 10 µM | hRad51 DNA strand exchange, fluorescence dequenching | Q06609;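 active = inhibition above 40% at the single screening dose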;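 also: 0% = DMSO control wells and 100% = blanks with heterologous ssDNA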
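Test system: preformed human Rad51 ssDNA filaments. Compound dosing: single dose, 10 µM final compound. Incubation: filaments 15 min 37 °C, then compound 30 min. Technique: FRET fluorescence dequenching, excitation 485 nm, emission 520 nm. Read-out basis: percent inhibition from fluorescence, normalised to plate control and blank means. Benchmarks: plate controls and plate blanks.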
The depositor's hits bear a star; . = not tested or not shown. Rule as the data show it, unless noted: active = inhibition above about 50%; inactive = the rest.

SMILES | Lmaj promast | CHOP inhibitor | Arbovirus anti | PKD1 inh | Wee1 stabilizer | Rad51 HR inh
COc1ccccc1Nc1nc2nonc2nc1N1CCCCC1C (configuration not stated) | 91* | 23 | -8 | -4 | 2 | 6
Cc1nnc2sc(SCC(=O)Nc3cccc(Cl)c3)nn2c1=O | 3 | 22 | -9 | -3 | 1 | .
CC(NS(=O)(=O)c1ccc(Br)cc1)C(=O)NCCc1ccccc1 (configuration not stated) | -3 | 8 | -7 | -2 | 6 | -7
Cc1cnc(NC(=O)CN2CCN(c3ccccn3)CC2)s1 | -5 | 74* | -10 | -3 | 0 | .
O=C(CN(C(=O)CSc1nnc(COc2ccccc2)o1)c1ccc(F)cc1)NC1CCCCC1 | 52* | 52 | -6 | -12 | 2 | 1
CN(C)CC(O)COC(c1ccccc1)c1ccccc1 (configuration not stated) | 22 | -4 | 2 | 3 | 5 | 1
CC(C)CCC1=NN(C(=O)c2ccco2)C(O)(C(F)(F)F)C1 (configuration not stated) | -3 | 14 | -11 | -8 | 0 | -1
N#C/C(=C/c1ccc(F)cc1)c1nnc(NC(=O)c2ccccc2)s1 | . | 73* | . | . | 1 | 6
CCOC(=O)c1c(-c2ccccc2)oc2ccc(O)c(CN3CCCC3)c12 | 99* | 28 | -25 | 0 | 0 | 0
COc1ccccc1OCC(=O)/C=C1/N(C)c2ccccc2C1(C)C | 57* | 26 | 2 | 7 | -1 | -15
O=C(/C=C/c1ccccc1)Nc1ccc(C(=O)N2CCCCC2)cc1 | 1 | 24 | -7 | -6 | 0 | .
CC(C)C1Oc2ccccc2N(CC(=O)N(Cc2ccccn2)CC2CCCO2)C1=O (configuration not stated) | -3 | 9 | 1 | -8 | 9.2* | -1
COc1cccc(-n2c(SCC(=O)Nc3nc4ccccc4s3)nc3ccccc3c2=O)c1 | . | 40 | . | . | 0 | -5
FC(F)Oc1ccc(NC(=S)NNc2ccnc3cc(Cl)ccc23)cc1 | 5 | -65 | -7 | 0 | 3 | 9
CC(C)N(C)C1CCN(C(=O)Nc2ccc(Cl)c(Cl)c2)CC1 | 60* | -9 | -13 | -5 | -3 | .
CN(Cc1ccccc1)C(=O)CN(c1ccc(F)cc1)S(=O)(=O)c1ccc2c(c1)OCCO2 | 95* | 33 | -17 | 4 | -1 | -10
c1ccc(-c2csc3ncnc(N4CCc5ccccc5C4)c23)cc1 | 89* | 86* | -18 | 2 | -2 | 21
CCn1c(=O)c(C(=O)CN2CCN(S(=O)(=O)c3ccccc3)CC2)c(N)n(Cc2ccccc2)c1=O | 22 | 29 | -4 | 4 | 4 | -1
O=C(c1ccc(N2CCN(CCO)CC2)nc1)N1CCOCC1 | -6 | 5 | 5 | -16 | 0 | -14
CSc1ccc(OC2CCCCC2NS(=O)(=O)c2ccc(Cl)cc2)cc1 (configuration not stated) | 96* | -13 | -17 | -2 | 0 | 12
Oc1ccc(/C=N/Nc2ncc(Br)cn2)c(O)c1 | 99* | 54 | -21 | 1 | 0 | -1
Brc1ccc(N/N=C(/N=Nc2nn[nH]n2)c2ccccc2)cc1 | -1 | 71* | -31 | 12 | -4 | 16
Cc1noc(C)c1S(=O)(=O)Nc1ccc(C(=O)N2CCN(c3cccc(Cl)c3)CC2)cc1 | -5 | 34 | -3 | 4 | 2 | 7
O=C(c1ccc(COc2ccccc2Br)o1)N1N=C(C(F)F)CC1(O)C(F)F (configuration not stated) | -1 | 89* | 2 | -9 | -1 | 7
COc1ccc(C2(C#N)CCC(=O)N2c2ccccc2)cc1 (configuration not stated) | . | 6 | . | . | 2 | 10
SMILES | Lmaj promast | CHOP inhibitor | Arbovirus anti | PKD1 inh | Wee1 stabilizer | Rad51 HR inh
CCC(=O)Nc1ccc(/C(C)=N\NC(=O)c2ccc(C)s2)cc1 | 96* | 6 | -14 | -1 | 4 | -8
C=CCN=C1S/C(=C\c2ccc(N(C)C)cc2)C(=O)N1CC=C | . | -36 | . | . | 2 | -21
CC(OC(=O)CNC(=O)c1ccccc1F)C(=O)Nc1nc(-c2ccccc2)cs1 (configuration not stated) | -3 | -30 | -2 | -16 | 0 | 21
COc1ccc2[nH]c(C)c(C(=O)CN3CCN(C/C=C/c4ccccc4)CC3)c2c1 | 62* | -6 | 6 | 1 | 1 | 5
CCn1c(=O)c(C(=O)NNS(=O)(=O)c2ccc(Cl)cc2)c(O)c2ccccc21 | -7 | 84* | -6 | -1 | -2 | -9
CCOc1cc(CNc2ccc3c(c2)OCCO3)cc(Br)c1OCC(N)=O | 10 | -9 | -16 | 2 | 0 | -1
CCc1nnc(NC(=O)c2sc3nc4c(cc3c2N)CCCCC4)s1 | 0 | -32 | -10 | -11 | -1 | -4
CCN(CC)CC(=O)Nc1ccc(C)cc1Br | -7 | 18 | 0 | 2 | -1 | .
CCC1CCCCN1Cc1nc2c(c(=O)n(C)c(=O)n2C)n1Cc1ccccc1 (configuration not stated) | 7 | 83* | 1 | -5 | 0 | -3
CCN1CCN(c2nc(-c3ccccn3)nc3ccccc23)CC1 | 17 | -21 | -11 | -6 | -2 | 8
COc1ccc(NC(=O)c2ccco2)cc1N | 28 | 70* | -4 | -8 | 3 | -5
Cc1cccc(C)c1NC(=S)Nc1ccc(Cl)c(Cl)c1 | 55* | 13 | -18 | -4 | -2 | -3
CCCOc1ccc(N2C(=O)CC(N3CCC(c4nc5ccccc5o4)CC3)C2=O)cc1 (configuration not stated) | 7 | 49 | 6 | -5 | -2 | 10
Cc1[nH]c2ccccc2c1CN1CCC(Cc2ccccc2)CC1 | 100* | -70 | -10 | 1 | -3 | 33
O=C(NCCN1CCOCC1)c1ccc2c(c1)N(Cc1cccc(F)c1)C(=O)c1ccccc1S2 | 100* | 26 | -15 | 1 | 0 | -1
CC(C)c1ccc(C(O)P(=O)(OC2CCCCC2)OC2CCCCC2)cc1 (configuration not stated) | . | 68 | . | . | 4 | .
O=C(Cn1nnc(-c2ccccc2)n1)OCc1csc(-c2ccccc2)n1 | -4 | 44 | -2 | -5 | 2 | 3
COc1ccc(S(=O)(=O)N2CCN(C)CC2)cc1Br | 0 | 2 | 6 | -8 | 0 | 2
O=C(Nc1ccccc1F)N1CCCC1c1cccnc1 (configuration not stated) | . | 29 | . | . | 0 | 0
COC(=O)CN1C(=S)N(c2ccc(F)cc2)C(=O)C1CC(=O)Nc1ccccc1 (configuration not stated) | -11 | 6 | -2 | -2 | 0 | 11
CC(=O)c1cn(Cc2ccccc2)c(=O)n(Cc2ccc(F)cc2)c1=O | 0 | 28 | 1 | 0 | -2 | 8
COc1ccc(/C=N/N2CCOCC2)cc1Cn1cc([N+](=O)[O-])cn1 | . | -3 | . | . | -1 | 16
CCN(CC)CCCNC(=O)c1cc(-c2ccc(Cl)c(Cl)c2)on1 | 99* | -11 | -41 | 6 | -2 | -2
Cc1onc(-c2ccccc2Cl)c1C(=O)N/N=C(\N)COc1ccc(Cl)cc1 | 84* | -28 | -8 | -1 | 2 | .
